Compound activity (PubChem BioAssay)
The list is not random: actives were taken first. Their share in the collection is about 1.7%.
CSN deneddyl inh: inhibitors of human CSN-mediated cullin deneddylation; Q92905; Purified CSN, SCF-Nedd8-OG deneddylation, fluorescence polarization; inhibition, % at 12.5 µM; 360,000 compounds, 0.38% hits;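 active = pattern-corrected inhibition above about 35%, with an unprinted fluorescence ratio check between 0.5 and 1.5, limit read from the data, passing the limit was not always enough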;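 also: 0% = enzyme with substrate and 100% = substrate without enzyme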
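Detection – fluorescence polarization · System – HEK293T-derived human Csn5 enzyme · Controls – substrate-only high control, full reaction low control · Timing – 90 min, room temperature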
HNF4A DNA FP: change in binding of human HNF4 alpha to DNA; AID 1224865; activity change, % at 10 µM; P41235; HNF4a-FITC DNA binding, fluorescence polarization, 1 h; 360,000 compounds, 0.3% hits; in the data active = activity change above about 30%, passing the limit was not always enough
Target sequence (P41235 whole entry, looked up): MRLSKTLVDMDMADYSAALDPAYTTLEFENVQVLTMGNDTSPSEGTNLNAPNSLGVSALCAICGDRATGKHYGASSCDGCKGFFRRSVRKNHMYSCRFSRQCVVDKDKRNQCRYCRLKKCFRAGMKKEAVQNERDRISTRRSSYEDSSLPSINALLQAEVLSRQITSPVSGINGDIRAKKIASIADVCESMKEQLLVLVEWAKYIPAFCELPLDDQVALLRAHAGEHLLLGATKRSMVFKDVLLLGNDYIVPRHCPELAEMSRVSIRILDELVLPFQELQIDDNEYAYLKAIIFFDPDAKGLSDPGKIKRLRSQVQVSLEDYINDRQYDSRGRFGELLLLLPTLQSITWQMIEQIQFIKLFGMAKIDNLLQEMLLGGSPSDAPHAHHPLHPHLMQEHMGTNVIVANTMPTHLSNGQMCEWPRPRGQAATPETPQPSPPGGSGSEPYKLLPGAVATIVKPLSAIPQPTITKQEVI
Rpn11 block: inhibitors of human proteasome Rpn11; human 26S proteasome, Ub4-pepOG fluorescence polarization; 20S core pre-blocked with epoxomicin; inhibition, % at 20 µM; O00487; 360,000 compounds, 0.59% hits;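 active = inhibition at 20 µM, scaled to each plate's controls, above about 33%, limit read from the data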
TPT1 inhibitor: C. albicans TPT1 enzyme inhibition. inhibition, % at 5 µM. 300,000 compounds, 0.81% hits. recombinant caTPT1, FP RNA substrate dephosphorylation;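 active = inhibition above the mean of all tested compounds plus 3 SD, set per screening campaign, cut at about 24% in these data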;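 also: plate controls were DMSO alone for no effect and ferristatin control at 100 nM for full effect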
IDE cell inh: cellular human IDE inhibition; P14735; HEK cells, FAbetaB cleavage, fluorescence polarization; inhibition, % at 5.59 µM; 320,000 compounds, 0.41% hits;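 active = percent inhibition above the average of all tested compounds plus 3 SD, set per screening campaign, cut at about 16% in these data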;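 also: IDE supplied by intact live HEK cells; FP after avidin binding of uncleaved biotin substrate so inhibition keeps polarization high; 0% = DMSO wells and 100% = 60 µM reference IDE inhibitor Ii1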
IDE cell activ: boosts human insulin-degrading enzyme activity in HEK cells; P14735; FAbeta-B cleavage, fluorescence polarization; 0% vehicle, 100% cell-free pure enzyme wells; activation, % at 5.96 µM; 340,000 compounds, 0.073% hits; AID 493087;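 active = activation above the mean of all tested compounds plus 3 SD, set per screening campaign, cut at about 17% in these data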
TPT1 inh confirm: TPT1 (C. albicans) inhibition, confirmation; shares compounds with TPT1 inhibitor; recombinant caTPT1, fluorescence polarization, RNase T1 coupled; inhibition, % at 5 µM; 2,400 compounds, 74% hits; AID 2149;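 active = inhibition above the primary screen limit, the mean inhibition of all tested compounds plus 3 SD, cut at about 25% in these data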
RNase T1 counter: RNase T1 inhibition in TPT1 counter-screen; shares compounds with TPT1 inhibitor; inhibition, % at 5 µM; 2,400 compounds, 83% hits; RNase T1 cleavage, fluorescence polarization, 1536-well;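 active = inhibition above the solvent-only control well mean plus 3 SD, limit set per screening run, cut at about 23% in these data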;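 also: plate controls were DMSO wells with enzyme for no effect and wells without RNase T1 for full effect; inhibitors block cleavage so intact labeled substrate keeps polarization high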
Target sequence (P00651 whole entry, looked up): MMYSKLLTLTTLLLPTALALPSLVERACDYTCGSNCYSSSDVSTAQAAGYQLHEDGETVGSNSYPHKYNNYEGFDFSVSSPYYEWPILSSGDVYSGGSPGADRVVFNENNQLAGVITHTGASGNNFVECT
An asterisk follows results filed as active; nt = no result given.

SMILES	CSN deneddyl inh	HNF4A DNA FP	Rpn11 block	TPT1 inhibitor	IDE cell inh	IDE cell activ	TPT1 inh confirm	RNase T1 counter
Cc1nnc(SCC(=O)N2CC(=O)Nc3ccccc32)n1C	-2	1	3	1	2	-2	nt	nt
CN(C)C(=O)C1CCC(=O)N1Cc1cccs1 (stereo not given)	-2	12	-7	0	-7	7	nt	nt
N#C/C(=C/c1ccc(N2CCCCC2)o1)c1cccc(F)c1	26	107	nt	134*	0	-18	178*	166*
O=C(O)c1ccc(-c2ncc[nH]2)cc1	-1	5	3	-2	5	1	nt	nt
CCn1c2ccccc2c2cc(N)ccc21	36*	36	nt	26*	-7	-2	28*	40*
CCCc1nnc(NC(=O)CCC(=O)N2CCN(S(=O)(=O)c3ccc(C)cc3)CC2)s1	2	7	8	-3	0	4	nt	nt
COc1ccc(CC(=O)Nc2cccc(-c3nnc(-c4ccccc4)o3)c2)cc1OC	-2	11	4	nt	nt	-4	nt	nt
COC(=O)c1ccc(C(=O)Nc2ccc(N)cc2N)cc1	13	6	nt	108*	4	-3	5	13
CC[n+]1c(/C=C/Nc2ccccc2)oc2ccccc21	17	29	40	38*	7	5	52*	64*
CC1=NCC(C)c2c1[nH]c1ccccc21 (stereo not given)	6	2	16	56*	0	2	17	27*
COc1ccc(C(C#N)N2CCC(c3ccccc3)=N2)cc1OC (stereo not given)	3	1	11	-3	1	11	nt	nt
O=C(N/N=C/c1cc(Br)cc(Br)c1O)c1ccncc1	nt	nt	nt	89*	7	nt	77*	83*
CN(C)c1ccc(/C=c2\sc3n(c2=O)CCCN=3)cc1	25	26	nt	103*	12	-5	42*	59*
C=CCn1c(=O)/c(=C/c2ccc(C)o2)s/c1=C(/C#N)C(=O)c1ccccc1	45*	50	nt	106*	10	-13	144*	142*
O=C(Nc1nnc([C@H]2C[C@H](O)[C@@H](CO)O2)s1)c1ccc(Oc2ccccc2)cc1	-6	1	1	nt	nt	nt	nt	nt
CC(C)NC(=O)c1sc2nc3c(c(-c4cccs4)c2c1N)CN(C)CC3	-18	-4	-31	-13	-2	3	nt	nt
CCCCCCCCNC(=O)c1ccc(C)cc1	nt	nt	nt	37*	-4	nt	13	20
CC(=O)Nc1cccc(NC(=O)Nc2ccc(F)cc2F)c1	2	3	2	55*	1	4	2	3
O=C(O)c1ccccc1-c1ccc(/C=c2\sc3nc4cc(Br)cnc4n3c2=O)o1	186*	-5	nt	84*	6	-10	131*	122*
CN(C)c1ccc(/C=C2\SC(=O)N(CC(O)Cn3c4ccccc4c4ccccc43)C2=O)cc1 (stereo not given)	-6	6	5	76*	4	-5	52*	72*
CCCN1C=CC(=C/C=C(\C#N)C(=O)OCC)C=C1	nt	nt	nt	181*	101*	nt	190*	177*
O=C(NCc1ccccc1)C(c1cccc2ccccc12)n1c(=O)c(-c2ccco2)nc2ccccc21 (stereo not given)	21	26	nt	nt	nt	nt	nt	nt
COc1ccc(C)c2sc(=NC(=O)c3cccc(N4C(=O)CCC4=O)c3)n(C)c12	1	1	-1	38*	7	6	-1	5
CN1/C(=C\C=N\O)C(C)(C)c2ccccc21	-1	1	6	2	-3	5	nt	nt
COc1ccc(N=C2S/C(=C\c3ccc(N4CCOCC4)o3)C(=O)N2CCc2c[nH]c3ccccc23)cc1	122	132	nt	131*	7	-21	141*	136*
SMILES	CSN deneddyl inh	HNF4A DNA FP	Rpn11 block	TPT1 inhibitor	IDE cell inh	IDE cell activ	TPT1 inh confirm	RNase T1 counter
Cc1nn(C(C)C(=O)NC2CCCCC2)c(=O)c2nn(-c3ccccc3)c(C)c12 (stereo not given)	-3	6	1	-3	-1	0	nt	nt
CC1CC(=O)Nc2ccccc2N1S(=O)(=O)c1ccc(Cl)cc1 (stereo not given)	5	3	-2	74*	5	4	2	7
O=[N+]([O-])c1ccc(N(c2ccccc2)c2ccccc2)cc1	9	1	nt	30*	6	-3	32*	46*
COc1ccccc1S(=O)(=O)N(C)C[C@@H]1OCc2cn(nn2)CCCC(=O)N([C@H](C)CO)C[C@H]1C	2	-1	-4	nt	nt	nt	nt	nt
Cc1ccc(CNC(=O)C2CC(=O)N(c3ccc(OCC(=O)N4CCCC4)cc3)C2)cc1 (stereo not given)	2	2	1	31*	4	1	5	10
CCN1/C(=C/c2ccc3cc(C)ccc3[n+]2CC)Sc2ccc3sccc3c21	162*	249	147*	33*	7	-40	63*	66*
CCOC(=O)C1(C)CCN1C(=O)c1oc2ccccc2c1C (stereo not given)	-1	1	0	nt	nt	nt	nt	nt
Cc1ccc(S(=O)(=O)NNC(=O)Nc2cccc(C)c2C)c(C)c1	1	3	-5	-4	-3	4	nt	nt
O=C1NC(=S)S/C1=C\c1coc2ccc(O)cc2c1=O	12	7	-1	8	5	-4	nt	nt
CC(=O)Nc1ccc(S(=O)(=O)Nc2nc3ccccc3nc2Nc2ccc3ccccc3c2)cc1	45*	27	nt	29*	-2	-2	13	24*
Cc1ccc(NS(=O)(=O)c2cc([N+](=O)[O-])ccc2NNC(=S)Nc2cccc(Cl)c2)c(C)c1	18	30	76*	36*	2	5	37*	46*
Cc1cc(=O)oc(C)c1C(=O)Nc1ccc2ncccc2c1	-1	-42	-42	25*	1	-9	35*	45*
O=C(CN1CCN(S(=O)(=O)c2ccc(Br)cc2)CC1)N/N=C/c1ccc(Br)s1	1	4	4	30*	2	3	14	16
